Experiments:
Assay type in all cases: functional
Rattus norvegicus [1] = experiment: Amount of triglycerides in obese Zucker rats after 2 weeks of treatment at a dose of 10 mg/kg/day
In short: (§1)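 Female Zucker fatty rats [Crl:(Zuc)-faBR], 10–12 weeks old (400–500 g), dosed once daily by oral gavage in 20% EtOH/80% PEG-200 for up to 14 days. After a 6-h fast, serum was taken pre-dose, at day 7 (orbital venous plexus, O2/CO2 anaesthesia) and at day 14 (cardiac puncture), stored at −80 °C, and assayed on a Hitachi 912 automatic analyzer. Mean ± SEM.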

Rattus norvegicus [2] = experiment: Percentage change of non-HDL cholesterol levels in obese female Zucker rats after 1 week of pre-treatment at a dose of 100 mg/kg/day
In short: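 Female Zucker fatty rats [Crl:(Zuc)-faBR], 10–12 weeks old (400–500 g), acclimated 7 days and fed rodent chow. Dosed once daily by oral gavage in 20% EtOH/80% PEG-200 (v/v), at 0.25% of body weight, for 2 weeks. Blood taken after a 6-h fast: orbital plexus before dosing and at day 7, cardiac puncture at day 14. Serum lipoprotein cholesterol measured by Superose 6 gel filtration with on-line cholesterol detection. Values are % change from pretreatment, mean ± SEM.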

Rattus norvegicus [3] = experiment: Amount of triglycerides in obese Zucker rats after 1 week of treatment at a dose of 30 mg/kg/day; in short: as §1
Rattus norvegicus [4] = experiment: Amount of HDL-cholesterol in obese Zucker rats after 1 week of treatment at a dose of 3 mg/kg/day
In short: (§2)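 Female Zucker fatty rats [Crl:(Zuc)-faBR], 10–12 weeks old (400–500 g), dosed once daily by oral gavage in 20% EtOH/80% PEG-200 (dose volume 0.25% of body weight). Rats were fasted 6 h and bled before dosing and at day 7 (orbital plexus), and at day 14 (cardiac puncture). Serum cholesterol fractions came from Superose 6 gel-filtration lipoprotein profiles (% peak area × serum total cholesterol). Values are mean ± SEM.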

Rattus norvegicus [5] = experiment: Amount of insulin in obese Zucker rats at pre-treatment at a dose of 0 mg/kg/day
In short: (§3)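 Female obese Zucker rats [Crl:(Zuc)-faBR], 400–500 g, given daily oral gavage in 20% EtOH/80% PEG-200 for up to 14 days. After a 6-h fast, serum was collected pretreatment and at day 7 (orbital bleed) and day 14 (cardiac puncture) and stored at -80 °C. Insulin was measured by ELISA. Values are mean ± SEM.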

Rattus norvegicus [6] = experiment: Amount of insulin in obese Zucker rats at pre-treatment at a dose of 10 mg/kg/day; in short: as §3
Rattus norvegicus [7] = experiment: Amount of triglycerides in obese Zucker rats at pre-treatment at a dose of 0 mg/kg/day; in short: as §1
Rattus norvegicus [8] = experiment: Amount of insulin in obese Zucker rats after 2 weeks of treatment at a dose of 100 mg/kg/day; in short: as §3
Rattus norvegicus [9] = experiment: Amount of triglycerides in obese Zucker rats at pre-treatment at a dose of 3 mg/kg/day; in short: as §1
Rattus norvegicus [10] = experiment: Amount of nonesterified fatty acids in obese Zucker rats at pre-treatment at a dose of 10 mg/kg/day; in short: as §1
Rattus norvegicus [11] = experiment: Amount of glucose in obese Zucker rats at pre-treatment at a dose of 100 mg/kg/day
In short: (§4)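 Female Zucker fatty rats [Crl:(Zuc)-faBR], 10–12 weeks old (400–500 g), gavaged daily with vehicle (20% EtOH/80% PEG-200, 0.25% of body weight) or compound. After a 6-h fast, blood glucose was read by glucometer from tail-prick blood of unanesthetized rats before dosing and after 1 and 2 weeks. Values are mean ± SEM.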

Rattus norvegicus [12] = experiment: Amount of glucose in obese Zucker rats after 2 weeks of treatment at a dose of 3 mg/kg/day; in short: as §4
Rattus norvegicus [13] = experiment: Percent increase in triglycerides in obese Zucker rats after 2 weeks of treatment at a dose of 0 mg/kg/day
In short: (§5)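 Female Zucker fatty rats [Crl:(Zuc)-faBR], 10–12 weeks, 400–500 g, acclimated 7 days on chow. Compound or vehicle (20% EtOH/80% PEG-200) given by daily oral gavage for 2 weeks, 0–100 mg/kg/day. After a 6 h fast, blood was taken before dosing, at 1 wk and at 2 wk. Serum lipids, NEFA and insulin (ELISA) were measured; glucose by glucometer. HDL/non-HDL-C came from Superose 6 gel-filtration profiles. Values are % change from pretreatment, mean ± SEM.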

Rattus norvegicus [14] = experiment: Amount of insulin in obese Zucker rats after 1 week of treatment at a dose of 0 mg/kg/day; in short: as §3
Rattus norvegicus [15] = experiment: Amount of glucose in obese Zucker rats at pre-treatment at a dose of 3 mg/kg/day; in short: as §4
Rattus norvegicus [16] = experiment: Amount of nonesterified fatty acids in obese Zucker rats at pre-treatment at a dose of 100 mg/kg/day; in short: as §1
Rattus norvegicus [17] = experiment: Amount of triglycerides in obese Zucker rats after 1 week of treatment at a dose of 3 mg/kg/day; in short: as §1
Rattus norvegicus [18] = experiment: Amount of HDL-cholesterol in obese Zucker rats after 1 week of treatment at a dose of 0 mg/kg/day; in short: as §2
Rattus norvegicus [19] = experiment: Amount of insulin in obese Zucker rats after 2 weeks of treatment at a dose of 10 mg/kg/day; in short: as §3
Rattus norvegicus [20] = experiment: Amount of triglycerides in obese Zucker rats after 2 weeks of treatment at a dose of 3 mg/kg/day; in short: as §1
Rattus norvegicus [21] = experiment: Amount of nonesterified fatty acids in obese Zucker rats at pre-treatment at a dose of 0 mg/kg/day; in short: as §1
Rattus norvegicus [22] = experiment: Amount of nonesterified fatty acids in obese Zucker rats after 1 week of treatment at a dose of 100 mg/kg/day; in short: as §1
Rattus norvegicus [23] = experiment: Amount of non-HDL-cholesterol in obese Zucker rats after 2 weeks of treatment at a dose of 0 mg/kg/day; in short: as §2
Rattus norvegicus [24] = experiment: Amount of glucose in obese Zucker rats after 1 week of treatment at a dose of 0 mg/kg/day; in short: as §4
Rattus norvegicus [25] = experiment: Amount of glucose in obese Zucker rats after 1 week of treatment at a dose of 10 mg/kg/day; in short: as §4
Rattus norvegicus [26] = experiment: Amount of nonesterified fatty acids in obese Zucker rats after 1 week of treatment at a dose of 30 mg/kg/day; in short: as §1
Rattus norvegicus [27] = experiment: Amount of triglycerides in obese Zucker rats after 2 weeks of treatment at a dose of 30 mg/kg/day; in short: as §1
Rattus norvegicus [28] = experiment: Percent decrease in triglycerides in obese Zucker rats after 1 week of treatment at a dose of 10 mg/kg/day; set-up: scale not given: the % may be the effect or the level left; in short: as §5
Rattus norvegicus [29] = experiment: Amount of non-HDL-cholesterol in obese Zucker rats at pre-treatment at a dose of 30 mg/kg/day
In short: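 Female obese Zucker fatty rats [Crl:(Zuc)-faBR], 10–12 weeks old (400–500 g), on chow. Compound in 20% EtOH/80% PEG-200 (v/v) given by daily oral gavage. After a 6-h fast, serum was taken before dosing and at 7 days (orbital plexus), and at 14 days (cardiac puncture). Lipoprotein cholesterol came from Superose 6HR gel-filtration profiles × serum total cholesterol. Mean ± SEM.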

Rattus norvegicus [30] = experiment: Amount of glucose in obese Zucker rats at pre-treatment at a dose of 0 mg/kg/day; in short: as §4
Rattus norvegicus [31] = experiment: Percent decrease in non-HDL-cholesterol in obese Zucker rats after 1 week of treatment at a dose of 30 mg/kg/day; set-up: scale not given: the % may be the effect or the level left; in short: as §5

Structure (SMILES)	Activity (Rattus norvegicus [1])	Change (Rattus norvegicus [2])	Activity (Rattus norvegicus [3])	Activity (Rattus norvegicus [4])	Activity (Rattus norvegicus [5])	Activity (Rattus norvegicus [6])	Activity (Rattus norvegicus [7])	Activity (Rattus norvegicus [8])	Activity (Rattus norvegicus [9])	Activity (Rattus norvegicus [10])	Activity (Rattus norvegicus [11])	Activity (Rattus norvegicus [12])	Activity (Rattus norvegicus [14])	Activity (Rattus norvegicus [15])	Activity (Rattus norvegicus [16])	Activity (Rattus norvegicus [17])	Activity (Rattus norvegicus [18])	Activity (Rattus norvegicus [19])	Activity (Rattus norvegicus [20])	Activity (Rattus norvegicus [21])	other results
CC(C)(CO)CCCCC(=O)CCCCC(C)(C)CO	730 mg/dL	-23%	726 mg/dL	43 mg/dL	9.1 ng/mL	8.4 ng/mL	933 mg/dL	11 ng/mL	755 mg/dL	1.2 mg/dL	114 mg/dL	103 mg/dL	8.7 ng/mL	118 mg/dL	1.4 mg/dL	800 mg/dL	39 mg/dL	7.8 ng/mL	781 mg/dL	1.2 mg/dL	Activity (Rattus norvegicus [13]): 18%; Activity (Rattus norvegicus [22]): 0.98 mg/dL; Activity (Rattus norvegicus [23]): 30 mg/dL; Activity (Rattus norvegicus [24]): 118 mg/dL; Activity (Rattus norvegicus [25]): 110 mg/dL; Activity (Rattus norvegicus [26]): 1.1 mg/dL; Activity (Rattus norvegicus [27]): 985 mg/dL; Activity (Rattus norvegicus [28]): -23%; Activity (Rattus norvegicus [29]): 30 mg/dL; Activity (Rattus norvegicus [30]): 125 mg/dL
CC(C)(CCCCC(=O)CCCCC(C)(C)C(=O)O)C(=O)O	814 mg/dL	-62%	826 mg/dL	36 mg/dL	9.8 ng/mL	10.6 ng/mL	130 mg/dL	9.5 ng/mL	996 mg/dL	1.6 mg/dL	110 mg/dL	103 mg/dL	8.4 ng/mL	108 mg/dL	1.2 mg/dL	775 mg/dL	39 mg/dL	8.9 ng/mL	857 mg/dL	1.5 mg/dL	Activity (Rattus norvegicus [31]): -23%; Activity (Rattus norvegicus [22]): 0.81 mg/dL; Activity (Rattus norvegicus [23]): 29 mg/dL; Activity (Rattus norvegicus [24]): 124 mg/dL; Activity (Rattus norvegicus [25]): 105 mg/dL; Activity (Rattus norvegicus [26]): 1 mg/dL; Activity (Rattus norvegicus [27]): 962 mg/dL; Activity (Rattus norvegicus [29]): 48 mg/dL; Activity (Rattus norvegicus [30]): 134 mg/dL
CC(C)(CCCCCC(=O)CCCCCC(C)(C)C(=O)O)C(=O)O	865 mg/dL	-98%	213 mg/dL	75 mg/dL	9.1 ng/mL	9.9 ng/mL	950 mg/dL	6 ng/mL	905 mg/dL	1.2 mg/dL	117 mg/dL	124 mg/dL	10.1 ng/mL	114 mg/dL	1.4 mg/dL	995 mg/dL	66 mg/dL	9.1 ng/mL	833 mg/dL	1.3 mg/dL	Activity (Rattus norvegicus [31]): -48%; Activity (Rattus norvegicus [13]): 25%; Activity (Rattus norvegicus [22]): 0.98 mg/dL; Activity (Rattus norvegicus [23]): 28 mg/dL; Activity (Rattus norvegicus [24]): 123 mg/dL; Activity (Rattus norvegicus [25]): 122 mg/dL; Activity (Rattus norvegicus [26]): 0.88 mg/dL; Activity (Rattus norvegicus [27]): 475 mg/dL; Activity (Rattus norvegicus [28]): -36%; Activity (Rattus norvegicus [29]): 27 mg/dL; Activity (Rattus norvegicus [30]): 129 mg/dL

— ChEMBL document CHEMBL1137992, “Long hydrocarbon chain keto diols and diacids that favorably alter lipid disorders in vivo” (J Med Chem, 2004)
